Legend:
Blood [1] = assay: Biodistribution in blood of C57BL/6 mouse bearing mouse B16-F0 cells at 0.74 to 0.92 MBq, iv after 24 hrs; format: ADME, organism-based; conditions: in vivo
Outline: (§1)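 Male C57BL6 mice with s.c. left-flank B16-F0 melanoma (5 × 10⁵ cells in PBS). Two mice per time point frozen in liquid nitrogen after CO₂ sacrifice. Eight 40 µm whole-body cryosections per mouse read by multiwire proportional counter. cpm/mm² converted to kBq/g and expressed as %ID/g.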

[2] = Biodistribution in intestinal content of C57BL/6 mouse bearing mouse B16-F0 cells at 0.74 to 0.92 MBq, iv after 6 hrs; format: ADME, organism-based; conditions: in vivo; outline: as §1
[3] = Biodistribution in uvea of C57BL/6 mouse bearing mouse B16-F0 cells at 0.74 to 0.92 MBq, iv after 24 hrs; format: ADME, organism-based, Uveal tract; conditions: in vivo
Outline: (§2)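 [¹²⁵I]-labelled compound given iv by tail vein (0.1 µmol per mouse) to male C57BL6 mice bearing s.c. B16-F0 flank tumours (5 × 10⁵ cells in PBS). Two mice per time point were killed by CO₂, frozen in liquid nitrogen and cut into 40 µm cryosections, eight slices per mouse. Slice radioactivity was read on a multiwire proportional counter, converted to kBq/g and reported as %ID/g.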

[4] = Partition coefficient, log P in phosphate buffer solution at pH 7.4; format: physicochemical
Outline: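 Shake-flask partition: 50 µM [¹²⁵I]-labelled compound in phosphate buffer pH 7.4 was mixed with 2 mL n-octanol. Each phase was γ-counted, P was taken as the octanol/buffer activity ratio, and log P was reported.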

Thyroid gland [5] = assay: Biodistribution in thyroid of C57BL/6 mouse bearing mouse B16-F0 cells at 0.74 to 0.92 MBq, iv after 72 hrs; format: ADME, organism-based; conditions: in vivo; outline: as §2
Brain [6] = assay: Biodistribution in brain of C57BL/6 mouse bearing mouse B16-F0 cells at 0.74 to 0.92 MBq, iv after 6 hrs; format: ADME, organism-based; conditions: in vivo; outline: as §1
[7] = Ratio of drug level in tumor to lung of C57BL/6 mouse bearing mouse B16-F0 cells at 0.74 to 0.92 MBq, iv after 3 hrs; format: ADME, organism-based; conditions: in vivo
Outline: (§3)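 Tumour and organ radioactive concentrations came from whole-body cryosection counting (40 µm slices, eight per mouse, two mice per time) after tail-vein injection of the [¹²⁵I]-labelled compound (0.1 µmol) into male C57BL6 mice bearing s.c. B16-F0 melanoma. Each value is the ratio of the tumour concentration to the organ concentration.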

Spleen [8] = assay: Biodistribution in spleen of C57BL/6 mouse bearing mouse B16-F0 cells at 0.74 to 0.92 MBq, iv after 1 hr; format: ADME, organism-based; conditions: in vivo; outline: as §2
[9] = Biodistribution in intestinal content of C57BL/6 mouse bearing mouse B16-F0 cells at 0.74 to 0.92 MBq, iv after 1 hr; format: ADME, organism-based; conditions: in vivo; outline: as §1
Liver = assay: Biodistribution in liver of C57BL/6 mouse bearing mouse B16-F0 cells at 0.74 to 0.92 MBq, iv after 1 hr; format: ADME, organism-based; conditions: in vivo; outline: as §1
Brain [10] = assay: Biodistribution in brain of C57BL/6 mouse bearing mouse B16-F0 cells at 0.74 to 0.92 MBq, iv after 1 hr; format: ADME, organism-based; conditions: in vivo; outline: as §1
[11] = Ratio of drug level in tumor to lung of C57BL/6 mouse bearing mouse B16-F0 cells at 0.74 to 0.92 MBq, iv after 24 hrs; format: ADME, organism-based; conditions: in vivo; outline: as §3
[12] = Biodistribution in uvea of C57BL/6 mouse bearing mouse B16-F0 cells at 0.74 to 0.92 MBq, iv after 3 hrs; format: ADME, organism-based, Uveal tract; conditions: in vivo; outline: as §2
Pancreas [13] = assay: Biodistribution in pancreas of C57BL/6 mouse bearing mouse B16-F0 cells at 0.74 to 0.92 MBq, iv after 6 hrs; format: ADME, organism-based; conditions: in vivo; outline: as §1
Thyroid gland [14] = assay: Biodistribution in thyroid of C57BL/6 mouse bearing mouse B16-F0 cells at 0.74 to 0.92 MBq, iv after 24 hrs; format: ADME, organism-based; conditions: in vivo; outline: as §2
Kidney [15] = assay: Biodistribution in kidney of C57BL/6 mouse bearing mouse B16-F0 cells at 0.74 to 0.92 MBq, iv after 1 hr; format: ADME, organism-based; conditions: in vivo; outline: as §1
Lung [16] = assay: Biodistribution in lung of C57BL/6 mouse bearing mouse B16-F0 cells at 0.74 to 0.92 MBq, iv after 24 hrs; format: ADME, organism-based; conditions: in vivo; outline: as §1
[17] = Biodistribution in intestinal content of C57BL/6 mouse bearing mouse B16-F0 cells at 0.74 to 0.92 MBq, iv after 24 hrs; format: ADME, organism-based; conditions: in vivo; outline: as §1
Muscle tissue = assay: Biodistribution in muscle of C57BL/6 mouse bearing mouse B16-F0 cells at 0.74 to 0.92 MBq, iv after 1 hr; format: ADME, organism-based; conditions: in vivo; outline: as §1
Kidney [18] = assay: Biodistribution in kidney of C57BL/6 mouse bearing mouse B16-F0 cells at 0.74 to 0.92 MBq, iv after 24 hrs; format: ADME, organism-based; conditions: in vivo; outline: as §1
[19] = Biodistribution in tumor of C57BL/6 mouse bearing mouse B16-F0 cells at 0.74 to 0.92 MBq, iv after 72 hrs; format: ADME, organism-based, Neoplasm; conditions: in vivo; outline: as §2
[20] = Biodistribution in tumor of C57BL/6 mouse bearing mouse B16-F0 cells at 0.74 to 0.92 MBq, iv after 1 hr; format: ADME, organism-based, Neoplasm; conditions: in vivo; outline: as §2
[21] = Ratio of drug level in tumor to brain of C57BL/6 mouse bearing mouse B16-F0 cells at 0.74 to 0.92 MBq, iv after 6 hrs; format: ADME, organism-based; conditions: in vivo; outline: as §3
Blood [22] = assay: Biodistribution in blood of C57BL/6 mouse bearing mouse B16-F0 cells at 0.74 to 0.92 MBq, iv after 6 hrs; format: ADME, organism-based; conditions: in vivo; outline: as §1
Spleen [23] = assay: Biodistribution in spleen of C57BL/6 mouse bearing mouse B16-F0 cells at 0.74 to 0.92 MBq, iv after 24 hrs; format: ADME, organism-based; conditions: in vivo; outline: as §2
Lung [24] = assay: Biodistribution in lung of C57BL/6 mouse bearing mouse B16-F0 cells at 0.74 to 0.92 MBq, iv after 3 hrs; format: ADME, organism-based; conditions: in vivo; outline: as §1
Kidney [25] = assay: Biodistribution in kidney of C57BL/6 mouse bearing mouse B16-F0 cells at 0.74 to 0.92 MBq, iv after 3 hrs; format: ADME, organism-based; conditions: in vivo; outline: as §1
Pancreas [26] = assay: Biodistribution in pancreas of C57BL/6 mouse bearing mouse B16-F0 cells at 0.74 to 0.92 MBq, iv after 3 hrs; format: ADME, organism-based; conditions: in vivo; outline: as §1
[27] = Ratio of drug level in tumor to lung of C57BL/6 mouse bearing mouse B16-F0 cells at 0.74 to 0.92 MBq, iv after 1 hr; format: ADME, organism-based; conditions: in vivo; outline: as §3
Thyroid gland [28] = assay: Biodistribution in thyroid of C57BL/6 mouse bearing mouse B16-F0 cells at 0.74 to 0.92 MBq, iv after 1 hr; format: ADME, organism-based; conditions: in vivo; outline: as §2
Brain [29] = assay: Biodistribution in brain of C57BL/6 mouse bearing mouse B16-F0 cells at 0.74 to 0.92 MBq, iv after 3 hrs; format: ADME, organism-based; conditions: in vivo; outline: as §1
Spleen [30] = assay: Biodistribution in spleen of C57BL/6 mouse bearing mouse B16-F0 cells at 0.74 to 0.92 MBq, iv after 72 hrs; format: ADME, organism-based; conditions: in vivo; outline: as §2
[31] = Biodistribution in Stomach content of C57BL/6 mouse bearing mouse B16-F0 cells at 0.74 to 0.92 MBq, iv after 72 hrs; format: ADME, organism-based; conditions: in vivo; outline: as §1

Compound | Drug uptake [2] [% ID/g] | Drug uptake [3] [% ID/g] | logD [4] | Drug uptake (Brain [6]) [% ID/g] | Ratio [7] | Drug uptake (Spleen [8]) [% ID/g] | Drug uptake [9] [% ID/g] | Drug uptake (Liver) [% ID/g] | Drug uptake (Brain [10]) [% ID/g] | Ratio [11] | Drug uptake [12] [% ID/g] | Drug uptake (Kidney [15]) [% ID/g] | Drug uptake [17] [% ID/g] | Drug uptake (Muscle tissue) [% ID/g] | Drug uptake [19] [% ID/g] | Drug uptake [20] [% ID/g] | Drug uptake (Blood [22]) [% ID/g] | Drug uptake (Lung [24]) [% ID/g] | Drug uptake (Kidney [25]) [% ID/g] | Ratio [27] | other results
CCN(CC)CCNC(=O)c1c[nH]c2ccc([125I])cc2c1=O.Cl.Cl | 61.06 | 3.5 | 1.3 | 0.08 | 4.6 | 1.24 | 52.94 | 5.16 | 0.07 | 68.5 | 5.66 | 2.8 | 1.62 | 0.92 | 2.4 | 4.7 | 0.17 | 0.88 | 0.8 | 2.28 | Drug uptake (Blood [1]): 0.22 % ID/g; Drug uptake (Thyroid gland [5]): 9.83 % ID/g; Drug uptake (Pancreas [13]): 1.08 % ID/g; Drug uptake (Thyroid gland [14]): 5.09 % ID/g; Drug uptake (Lung [16]): 0.04 % ID/g; Drug uptake (Kidney [18]): 0.03 % ID/g; Ratio [21]: 72.6; Drug uptake (Spleen [23]): 0.15 % ID/g; Drug uptake (Pancreas [26]): 0.96 % ID/g
CCN(CC)CCNC(=O)c1cc2c([125I])cccc2cn1.Cl.Cl | 29.16 | 14.55 | 1.65 | – | 2.58 | 2.83 | 42.97 | 3.86 | 0.3 | – | 13.87 | 4.62 | 1.7 | 0.74 | 3.1 | 7.3 | 2.17 | 2.76 | 2.66 | 1.96 | Drug uptake (Thyroid gland [5]): 132.79 % ID/g; Drug uptake (Thyroid gland [28]): 16.88 % ID/g; Drug uptake (Thyroid gland [14]): 88.65 % ID/g; Drug uptake (Brain [29]): 0.09 % ID/g; Drug uptake (Spleen [30]): 1.62 % ID/g
CCN(CC)CCNC(=O)c1ccc2cc([125I])ccc2n1.Cl.Cl | 23.36 | 22.27 | 1.87 | 0.37 | 4.54 | 11.56 | 15.78 | 10.92 | 1.96 | 22.89 | 33.1 | 11.82 | 1.45 | 1.79 | 5.9 | 19.6 | 5.91 | 5.58 | 12.59 | 2.09 | Drug uptake (Lung [16]): 0.53 % ID/g; Drug uptake (Kidney [18]): 0.34 % ID/g; Drug uptake (Brain [29]): 0.83 % ID/g; Ratio [21]: 46.51; Drug uptake (Spleen [23]): 2.66 % ID/g; Drug uptake (Spleen [30]): 1.85 % ID/g; Drug uptake (Pancreas [26]): 6.17 % ID/g
CCN(CC)CCNC(=O)c1cc2cc([125I])ccc2[nH]1.Cl | 79.85 | 8.81 | 1.69 | 0.74 | 2.95 | 8.09 | 76.74 | 11.86 | 4.84 | 22.05 | 12.78 | 4.19 | 3.31 | 1.5 | 0.8 | 8.3 | 0.67 | 3.46 | 4.19 | 0.58 | Drug uptake (Blood [1]): 0.1 % ID/g; Drug uptake (Pancreas [13]): 1.46 % ID/g; Drug uptake (Lung [16]): 0.37 % ID/g; Drug uptake (Kidney [18]): 0.83 % ID/g; Drug uptake (Brain [29]): 1.73 % ID/g; Ratio [21]: 5.38; Drug uptake [31]: 0.04 % ID/g; Drug uptake (Spleen [23]): 1.22 % ID/g; Drug uptake (Spleen [30]): 10.87 % ID/g; Drug uptake (Pancreas [26]): 2.48 % ID/g

Reference: ChEMBL document CHEMBL1150393, “Evaluation of radiolabeled (hetero)aromatic analogues of N-(2-diethylaminoethyl)-4-iodobenzamide for imaging and targeted radionuclide therapy of melanoma” (J Med Chem, 2008)
